NPY-Y1 PAM-ag – NPY-Y1 receptor potentiators or agonists, primary screen, cell-based; Neuropeptide Y receptor type 1 (Homo sapiens), P25929; NPY-Y1 expressing cells, potentiator/agonist activation; activation, % at 3.6 µM; actives 0.37% (n = 220,000); in the data active means activation above about 33%, passing the limit was not always enough;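 further: cells stimulated with NPY at EC10 then isoproterenol at EC100; 0% = low agonist plus stimulus and 100% = saturating agonist plus stimulus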
NPY2 pot ag – NPY-Y2 potentiators or agonists, primary screen, cell-based. Neuropeptide Y receptor type 2 (Homo sapiens), P49146. cells expressing NPY-Y2, potentiator/agonist read-out. activation, % at 3.6 µM. actives 0.45% (n = 220,000); in the data active means activation above about 27%;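 further: cells stimulated with NPY near EC25 plus isoproterenol at EC100; 0% = vehicle plus submaximal agonist and 100% = vehicle plus saturating agonist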
Target sequence (P49146 whole entry, looked up): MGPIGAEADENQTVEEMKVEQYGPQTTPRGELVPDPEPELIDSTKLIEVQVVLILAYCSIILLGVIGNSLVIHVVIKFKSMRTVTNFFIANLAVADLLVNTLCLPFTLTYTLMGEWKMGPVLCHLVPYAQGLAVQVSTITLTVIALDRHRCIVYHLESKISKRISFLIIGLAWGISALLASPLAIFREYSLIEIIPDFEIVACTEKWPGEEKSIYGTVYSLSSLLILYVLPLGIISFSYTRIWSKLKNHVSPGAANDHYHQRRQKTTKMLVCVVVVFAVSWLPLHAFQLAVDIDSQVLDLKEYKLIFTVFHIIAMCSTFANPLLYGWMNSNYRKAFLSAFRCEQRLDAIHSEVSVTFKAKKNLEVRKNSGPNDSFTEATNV
NPY-Y1 antag – NPY-Y1 receptor antagonists, primary screen, cell-based; Neuropeptide Y receptor type 1 (Homo sapiens), P25929; actives 1% (n = 200,000); inhibition, % at 3.6 µM; HEK293-CNG Y1 cells, membrane potential fluorescence; NPY at EC95, then isoproterenol;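 active means inhibition above the campaign mean inhibition of all tested compounds plus 3 SD, cut at about 20% in these data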;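 further: 0% = DMSO wells given NPY plus isoproterenol and 100% = isoproterenol alone without NPY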
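material = HEK293 cells with Y1 receptor plus CNG channel | also added = NPY 25 nM then isoproterenol 1 µM plus Ro 20-1724 25 µM | schedule = dye 3 h, compound 60 min room temperature, stimulation 45 min | measured by = membrane potential fluorescence | benchmarks = high control isoproterenol alone, low control NPY with isoproterenol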
NPY Y2 blocker – NPY-Y2 receptor antagonists, primary screen, cell-based | NPY-Y2 expressing cells, antagonist mode | actives 0.99% (n = 140,000) | inhibition, % at 2.7 µM | Neuropeptide Y receptor type 2 (Homo sapiens), P49146; in the data active means inhibition above about 17%;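 further: 0% = vehicle with agonist challenge and 100% = reference antagonist with challenge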
NPY1 antag ctr – NPY-Y1 receptor antagonists, selectivity check, counter-screen for NPY-Y2 antagonist project, cell-based; shares compounds with NPY Y2 blocker; cell-based NPY-Y1 antagonism counterscreen; inhibition, % at 3.6 µM; actives 19% (n = 710); AID 1256, 2008; in the data active means inhibition above about 20%;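 further: cells challenged with NPY then isoproterenol with cAMP sensed through a CNG channel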
NPY-Y2 ant conf – NPY-Y2 receptor antagonists, retest of hits, confirmation, HEK293-CNG cells, membrane potential fluorescence, triplicate; shares compounds with NPY Y2 blocker; HEK293 NPY-Y2 CNG channel; inhibition, % at 2.8 µM; actives 32% (n = 710);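 active means mean inhibition of triplicate wells above the hit cutoff set in the primary screen, cut at about 17% in these data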;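 further: 0% = DMSO with NPY challenge and 100% = BIIE0246 high control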
Numbers without * were called inactive; . = no result given. In the library only some 1.9% were active in any assay of this set; here they are far more common.

SMILES	NPY-Y1 PAM-ag	NPY2 pot ag	NPY-Y1 antag	NPY Y2 blocker	NPY1 antag ctr	NPY-Y2 ant conf
COc1ccc(N(CC(=O)NCc2ccc(C)cc2)S(=O)(=O)c2c(C)nn(C)c2C)cc1	-13	4	0	0	.	.
CCOC(=O)N1CCN(CC(O)COC2CC(C)CCC2C(C)C)CC1 (stereo not given)	-22	-24	7	4	.	.
CCOc1nc(SCCOc2ccccc2)nc(N(C)C)n1	-20	-8	0	23*	10	13
COC(=O)c1cc2c(ccn2-c2ccc(F)cc2)n1Cc1ccc(C#N)cc1	0	1	1	19*	10	9
COc1ccc(NC(C)=O)cc1NC(=O)c1ccc2ccccc2c1	-13	-3	1	.	.	.
CCN1c2ccccc2-c2nc3ccccc3n2C1c1ccco1 (stereo not given)	4	-4	12	19*	16	7
CCCCCCOc1ccc(/C(N)=N/O)cc1	84*	99*	-11	3	.	.
Cc1ccc(SCc2cc(-c3ccc(Cl)cc3)no2)cc1	-11	5	6	19*	13	17
Clc1ccc(CSc2cc3c(nn2)-c2ccccc2CC3)cc1Cl	-50	-24	16	20*	20	36*
COc1ccc(N(C)S(=O)(=O)c2cccc(C(=O)Nc3nc4ccccc4[nH]3)c2)cc1	-7	-12	10	.	.	.
O=C(CSc1nnc2n(C3CCCC3)c(=O)c3ccccc3n12)N1CCCCCC1	92*	86*	-10	3	.	.
Cc1ccc(-c2nnc(-c3cccc(Br)c3)o2)cc1	-20	-4	3	13	.	.
COc1cc(/C=N/Nc2nc3ccccc3s2)cc([N+](=O)[O-])c1O	3	-9	.	.	.	.
OC[C@H]1O[C@@H](n2cnc3c(Nc4ccccc4)ncnc32)[C@H](O)[C@@H]1O	-72	-20	14	22*	11	49*
CCN(CC)C(=O)CSc1nc(-c2cccs2)cc(-c2cccs2)c1C#N	-35	5	5	18*	16	13
Cc1nc2ccccc2cc1OCc1ccc(Cl)cc1	-70	-4	10	19*	22*	17*
O=C(c1ccco1)N(CCC(c1ccccc1)c1ccco1)Cc1ccccc1 (stereo not given)	3	2	15	18*	4	7
CC1CCN(c2ccccc2NC(=S)NC(=O)c2cccs2)CC1	-36	0	7	21*	20*	15
CCOc1ccc(Cc2c(Cl)nc(SC)nc2N(C)C)cc1	-45	-24	12	50*	63*	50*
CCOC(=O)N/N=C(\C)c1ccc(OC(F)F)cc1OC(F)F	6	-3	-1	3	.	.
COc1cccc(C(=O)Nc2sc(C(C)C)cc2C(N)=O)c1OC	42	22	.	.	.	.
Nc1ccc(Br)c2c1C(=O)c1ccccc1C2=O	34	32	-8	-5	.	.
Cc1ccc(C(C)C)c(OCC(=O)N2CCOCC2)c1	1	-2	5	11	.	.
COc1cccc(N2C(=O)/C(=C\c3cccs3)NC2=S)c1	48*	69*	-3	.	.	.
COCCOC(=O)c1c(C)oc2ccc(O)c(CN3CCC(C)CC3)c12	-15	-8	15	13	.	.
SMILES	NPY-Y1 PAM-ag	NPY2 pot ag	NPY-Y1 antag	NPY Y2 blocker	NPY1 antag ctr	NPY-Y2 ant conf
COc1ccc(-c2ccnc(SCC(=O)c3ccc(Br)cc3)n2)cc1	6	0	5	21*	42*	42*
COc1ccc(CN(C(=O)Cc2cccs2)C(C(=O)NC2CCCC2)c2ccncc2)cc1 (stereo not given)	15	0	-1	0	.	.
CCn1cc(CNC(=S)Nc2cccc(Cl)c2C)cn1	-5	-3	0	.	.	.
CCOC(=O)c1c(NC(=S)N2CCN(C)CC2)sc2c1CCN(C(=O)OCC)C2	-43	-21	.	.	.	.
O=C(NC(c1ccccc1)c1c(O)ccc2ccccc12)c1ccccc1Cl (stereo not given)	-29	-1	9	3	.	.
Cc1ccc(N(C)C(=O)N2CCN(S(=O)(=O)c3ccc4ccccc4c3)CC2)cc1	8	-20	7	3	.	.
CCOC(=O)/C(C#N)=C1\SS/C(=C(/C#N)C(=O)OCC)S1	0	13	.	.	.	.
COC(OC)c1ccc(C#N)c(SCc2ccc(C)cc2)n1	-19	-8	.	.	.	.
c1ccc(-c2oc3ncnc(NCCCN4CCOCC4)c3c2-c2ccccc2)cc1	8	-8	11	18*	17	17
Cc1cc(-c2ccccc2)c(C#N)c(=S)[nH]1	-34	-12	7	17*	5	7
O=C(Nc1cccc(C(F)(F)F)c1)C(SCCO)c1ccccc1 (stereo not given)	8	4	2	1	.	.
CC(OC(=O)c1ccccc1NCc1ccco1)C(=O)Nc1ncc(Cl)cc1Cl (stereo not given)	-9	-10	5	6	.	.
Oc1ccccc1CNc1ccc(Br)cn1	8	12	6	151*	26*	52*
CCN(CC)S(=O)(=O)c1ccc(N2CCOCC2)c(NC(=O)Cc2cccc3ccccc23)c1	-1	6	5	2	.	.
Cc1ccc(CN2CC(C(=O)Nc3cc(S(C)(=O)=O)ccc3Cl)CC2=O)cc1 (stereo not given)	0	-3	8	0	.	.
Cc1cc(C)nc(SCCC(=O)Nc2ccccc2Cl)n1	-4	0	-1	.	.	.
COc1ccc(CN2CCCC(C(=O)c3cccc(OC(C)C)c3)C2)cc1Cn1cccn1 (stereo not given)	8	-7	9	.	.	.
COc1ccc(N=CC2=C(Nc3ccc(OC)cc3)c3c(C)nn(-c4ccccn4)c3CC2)cc1	-18	3	21*	13	.	.
CCOc1ccccc1-n1c(SCC(=O)N2CCCc3ccccc32)nnc1-c1cccnc1	-15	11	1	4	.	.
CCc1cccc(CC)c1NC(=O)COC(=O)c1ccccc1-c1nc2ccccc2s1	-19	14	9	20*	14	21*
O=C(/C=C/c1ccc(Br)cc1)N1CCN(c2cccc(C(F)(F)F)c2)CC1	-9	-12	7	19*	24*	25*
COc1ccc(-c2nnc3sc(C(C)N4C(=O)c5ccccc5C4=O)nn23)cc1 (stereo not given)	-33	-30	8	21*	18	29*

Screening results (PubChem BioAssay)
